# Source: ChEMBL document CHEMBL1153932, “Hybrid alpha-bromoacryloylamido chalcones. Design, synthesis and biological evaluation” (Bioorg Med Chem Lett, 2009)
# The source made the active and inactive calls. The rule behind the calls is not given here.
# Legend:
# L1210 = assay: Antiproliferative activity against mouse L1210 cells after 48 hrs by Coulter counting analysis; type: functional, cell-based; conditions: L1210, 48 h
# FM3A = assay: Antiproliferative activity against mouse FM3A cells after 48 hrs by Coulter counting analysis; type: functional, cell-based
# MOLT-4 = assay: Antiproliferative activity against human MOLT4 cells after 48 hrs by Coulter counting analysis; type: functional, cell-based; conditions: MOLT-4, 48 h
# CCRF-CEM = assay: Antiproliferative activity against human CEM cells after 48 hrs by Coulter counting analysis; type: cell-based
# HeLa = assay: Antiproliferative activity against human HeLa cells after 48 hrs by Coulter counting analysis; type: functional, cell-based
# [1] = Inhibition of bovine brain tubulin polymerization; design: species or system Bos taurus
# K562 [2] = assay: Antiproliferative activity against human K562 cells after 48 hrs by Coulter counting analysis; type: functional, cell-based; conditions: K562, 48 h
# K562 [3] = assay: Cell cycle arrest in human K562 cells assessed as accumulation at subG1 phase at IC75 after 72 hrs using propidium iodide staining by flow cytometry; type: functional
# How it was run: (§1)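 K562 cells were cultured 72 h with or without compound, then stained with propidium iodide and analysed by flow cytometry. The proportions of cells in sub-G1, G0–G1, S and G2-M were read from DNA histograms and compared with untreated controls.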
# K562 [4] = assay: Cell cycle arrest in human K562 cells assessed as accumulation at G0-G1 phase at IC75 after 72 hrs using propidium iodide staining by flow cytometry; type: functional; how it was run: as §1
# K562 [5] = assay: Cell cycle arrest in human K562 cells assessed as accumulation at S phase at IC75 after 72 hrs using propidium iodide staining by flow cytometry; type: functional; how it was run: as §1
# K562 [6] = assay: Cell cycle arrest in human K562 cells assessed as accumulation at G2-M phase at IC75 after 72 hrs using propidium iodide staining by flow cytometry; type: functional; how it was run: as §1
# K562 [7] = assay: Induction of apoptosis in human K562 cells assessed as phosphatidylserine externalization at 0.2 uM after 3 days using annexin-V-FITC staining by flow cytometry; type: functional, cell-based
# [8] = Solubility of the compound; type: physicochemical
# K562 [9] = assay: Induction of apoptosis in human K562 cells assessed as increase in mitochondrial mass at […] after 48 hrs using 10-N-nonyl acridine orange staining by flow cytometry; type: functional, cell-based
# K562 [10] = assay: Induction of apoptosis in human K562 cells assessed as caspase 3 activation at 0.6 uM after 24 hrs by flow cytometry; type: functional, cell-based
# How it was run: (§2)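 K562 cells were treated with compound for 24 h and 48 h, then harvested. Cells were stained with a FITC-conjugated monoclonal antibody against the active fragment of human caspase-3 and analysed by flow cytometry against untreated controls.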
# K562 [11] = assay: Induction of apoptosis in human K562 cells assessed as caspase 3 activation at 0.6 uM after 48 hrs by flow cytometry; type: functional, cell-based; how it was run: as §2
# K562 [12] = assay: Induction of apoptosis in human K562 cells assessed as caspase 3 activation at 1.25 uM after 24 hrs by flow cytometry; type: functional, cell-based; how it was run: as §2
# K562 [13] = assay: Induction of apoptosis in human K562 cells assessed as caspase 3 activation at 1.25 uM after 48 hrs by flow cytometry; type: functional, cell-based; how it was run: as §2
# K562 [14] = assay: Induction of apoptosis in human K562 cells assessed as phosphatidylserine externalization up to 3 uM after 24 hrs using annexin-V-FITC staining by flow cytometry; type: functional, cell-based
# K562 [15] = assay: Induction of apoptosis in human K562 cells assessed as phosphatidylserine externalization up to 3 uM after 48 hrs using annexin-V-FITC staining by flow cytometry; type: functional, cell-based
IC50 (L1210) [nM],IC50 (MOLT-4) [nM],IC50 (CCRF-CEM) [nM],IC50 (HeLa) [nM],IC50 [1] [nM],solubility [8],Structure (SMILES),IC50 (FM3A) [nM],IC75 (K562 [2]) [nM],Activity (K562 [3]) [%],Activity (K562 [4]) [%],Activity (K562 [5]) [%],Activity (K562 [6]) [%],other results
630,680,840,510,> 40000,Insoluble,C=C(Br)C(=O)Nc1ccc(C(=O)/C=C/c2ccc(OC)c(OC)c2OC)cc1,530,710,57.8,13.7,14.9,13.6,IC50 (K562 [2]): 200 nM; Activity (K562 [7]): Active
240,610,750,750,> 40000,Insoluble,C=C(Br)C(=O)Nc1ccc(/C=C/C(=O)c2ccc(OCC)cc2)cc1,680,850,52.3,16.5,19.6,11.6,Activity (K562 [9]): Active; Activity (K562 [10]): Active; Activity (K562 [11]): Active; Activity (K562 [12]): Active; Activity (K562 [13]): Active
1900,1300,1500,610,–,–,C=C(Br)C(=O)Nc1ccc(C(=O)/C=C/c2ccc(N(C)C)cc2)cc1,2800,–,–,–,–,–,Activity (K562 [14]): Active; Activity (K562 [15]): Active
